# Compound activity as filed in PubChem.
# SKKanGAS inh = S. pyogenes SKKanGAS growth inhibitors in kanamycin, primary screen, streptokinase expression inhibitor project, SKKanGAS strain, BacTiter-Glo luminescence; 300,000 tested, 1.3% active; 6 h; inhibition, % at 7.5 µM;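 active = mean replicate score, as percent of positive control median, at least 50; inconclusive = mean below 50 but one replicate at or above 50; inactive = mean and every replicate below 50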;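 note: strain carries kanamycin resistance gene driven by streptokinase promoter and grows in 40 µg/ml kanamycin; loss of luminescence reflects streptokinase promoter inhibition or plain growth inhibition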
# T cruzi inh = inhibitors of intracellular T. cruzi growth, primary screen, luminescence, NIH3T3 host cells. T. cruzi beta-gal in NIH3T3, 90 h. inhibition, % (concentration not given with the values). 300,000 tested, 1.4% active. AID 1885, 2009;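 active = mean inhibition across valid replicates above about 55%, limit read from the data; inconclusive = mean below that limit but half or more replicates reach it; inactive = mean below it, under half of replicates reach it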;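 note: signal also drops with host cell toxicity which is not excluded here; higher percent means less beta-gal luminescence so fewer parasites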
#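 Assay system: NIH/3T3 fibroblasts plus reporter T. cruzi. Amount: NIH/3T3 cells, 5,000 per well. Buffer or medium: DMEM, 2% fetal bovine serum. Doses: compound pinned at 50 nL/well, DMSO. Schedule: ≥90 h infection period, 3 h prior cell attachment. Signal: luminescent β-galactosidase signal after 60 min lysis. Read-out: parasite load inhibition, %.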
# aSyn UTR inh = MLPCN primary screen, SNCA 5' untranslated region. inhibition, % (tested at 7.5 µM). 300,000 tested, 0.82% active. alpha-synuclein 5'UTR reporter, inhibitor activity; in the data active = inhibition above about 60%; inconclusive = no clear call, values can overlap the other calls;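 note: H4 neuroglioblastoma cells stably carrying SNCA 5'UTR luciferase fusion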
# CSC inhib = cancer stem cell viability inhibitors, primary screen, luminescence | 300,000 tested, 1.1% active | cancer stem cell-like cells viability | inhibition, % at 7.5 µM; in the data active = inhibition above about 75%; inconclusive = no clear call, values can overlap the other calls; tested in HMLE shEcad cells
# Mdm2 MdmX PPI = inhibitors of human Mdm2-MdmX association, primary screen, cell-based, luminescence, split luciferase, SaOS-2, uHTS | inhibition, % at 8 µM | Protein Mdm4 (Homo sapiens) + E3 ubiquitin-protein ligase Mdm2 (Homo sapiens), … | 330,000 tested, 3% active | SaOS-2 split-luciferase Mdm2/MdmX complementation | AID 485346, 2010;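 active = inhibition of at least 50% at 8 µM in the primary screen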
# Target sequence (O15151 whole entry, looked up): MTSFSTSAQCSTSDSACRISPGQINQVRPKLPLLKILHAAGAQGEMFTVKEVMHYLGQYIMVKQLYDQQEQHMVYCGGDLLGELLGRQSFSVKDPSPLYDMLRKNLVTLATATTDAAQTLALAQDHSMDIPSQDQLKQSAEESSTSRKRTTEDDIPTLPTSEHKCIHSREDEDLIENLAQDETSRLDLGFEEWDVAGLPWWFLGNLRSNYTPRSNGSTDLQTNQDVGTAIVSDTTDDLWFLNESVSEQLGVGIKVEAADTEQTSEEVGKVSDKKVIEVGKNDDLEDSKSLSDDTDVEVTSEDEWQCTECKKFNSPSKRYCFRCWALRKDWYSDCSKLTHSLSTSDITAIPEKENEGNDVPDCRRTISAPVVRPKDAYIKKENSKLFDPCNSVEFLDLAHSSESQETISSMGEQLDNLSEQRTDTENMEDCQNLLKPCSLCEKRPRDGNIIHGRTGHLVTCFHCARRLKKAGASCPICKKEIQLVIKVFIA
# Target sequence (Q00987 whole entry, looked up): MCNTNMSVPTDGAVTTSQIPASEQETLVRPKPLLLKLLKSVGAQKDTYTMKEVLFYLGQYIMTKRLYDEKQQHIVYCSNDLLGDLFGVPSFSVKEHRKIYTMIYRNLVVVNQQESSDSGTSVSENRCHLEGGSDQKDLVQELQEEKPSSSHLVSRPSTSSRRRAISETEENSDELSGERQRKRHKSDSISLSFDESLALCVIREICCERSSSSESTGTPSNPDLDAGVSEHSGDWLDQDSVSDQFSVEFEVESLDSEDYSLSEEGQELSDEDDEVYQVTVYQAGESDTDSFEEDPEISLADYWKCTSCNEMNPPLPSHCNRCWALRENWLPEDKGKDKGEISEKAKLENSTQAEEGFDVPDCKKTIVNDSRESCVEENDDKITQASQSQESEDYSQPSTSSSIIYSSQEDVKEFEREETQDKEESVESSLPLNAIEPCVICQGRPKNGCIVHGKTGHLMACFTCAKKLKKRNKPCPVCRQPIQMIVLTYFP
# Mdm2 MdmX conf = Mdm2-MdmX complex disruptors, retested hits, confirmation, luminescence, single concentration; Mdm2-MdmX binding, luminescent assay; shares compounds with Mdm2 MdmX PPI; inhibition, % at 8 µM; 10,000 tested, 55% active; AID 489028, 2010; in the data active = inhibition above about 40%
# Full FLuc ctr = full-length luciferase signal inhibition, confirmation, counter-screen for Mdm2/MdmX interaction inhibitor project, cell-based, single concentration, SaOS-2; AID 504607, 2011; inhibition, % at 8 µM; shares compounds with Mdm2 MdmX PPI; 6,200 tested, 77% active; SaOS-2 full-length luciferase counterscreen, luminescence;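 active = mean inhibition at 8 µM reaching about 37%, which flags the compound as non-specific, limit read from the data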;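 note: p53-null SaOS-2 cells with luciferase driven by a doxycycline-inducible promoter; compound on cells about two nights before reading with doxycycline added after day one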
# Hits are given with their value; i = inactive; ? = inconclusive; nt = no result shown. Sampled rows, rich in hits. Any-hit rate of the full collection: about 5.4%.
SMILES,SKKanGAS inh,T cruzi inh,aSyn UTR inh,CSC inhib,Mdm2 MdmX PPI,Mdm2 MdmX conf,Full FLuc ctr
Cc1ccc(C(=O)N/N=C/c2cc(Br)ccc2O)cn1,69,i,i,i,51,i,nt
Cn1cc(CN2CCCC(C(=O)Nc3cccc(-c4cc5ccccc5[nH]4)c3)C2)cn1 (stereo unspecified),i,i,i,i,60,i,nt
Cc1cc(C=C2C(=O)c3ccccc3C2=O)c(C)n1-c1ccccc1,i,i,i,nt,62,56,i
CC(=O)c1ccc(Nc2nc3ccccc3nc2NS(=O)(=O)c2cccs2)cc1,i,i,i,i,60,i,nt
CCN(Cc1ccccc1)C(=O)c1cccc(S(=O)(=O)N2CCN(c3ccccc3)CC2)c1,i,i,i,i,i,nt,nt
CCn1c(SCC(=O)Nc2nncs2)nnc1C(C)NC(=O)c1ccccc1Br (stereo unspecified),i,i,i,i,i,nt,nt
COc1ccc(/C=C2/SC(=S)N(CCC(=O)N3CCN(C)CC3)C2=O)cc1,i,i,i,i,i,nt,nt
Cc1ccccc1-n1ncc(C(C)NS(=O)(=O)c2sccc2C)c1C (stereo unspecified),i,i,i,i,i,nt,nt
COc1cc([N+](=O)[O-])cc(/C=N/NC(=O)c2ccc(C)nc2)c1O,82,i,i,i,67,54,81
O=C(Oc1ccnc2cc(Cl)ccc12)N1CCCCCC1,i,i,i,i,67,i,i
O=C1C=CC(O)(c2cc(=O)c3c(O)cc(O)cc3o2)C=C1,i,i,i,i,99,66,48
CCC(=O)Nc1sc2c(c1C#N)CCC2,i,i,i,i,i,nt,nt
O=C(c1ccc(CS(=O)Cc2ccccc2Cl)o1)N1CCN(c2ccccn2)CC1 (stereo unspecified),i,i,i,i,i,nt,nt
CC1(C)Cc2c(sc(NC(=O)c3ccc(C(=O)c4ccccc4)cc3)c2C#N)C(C)(C)N1,i,i,i,i,51.6,i,95.2
COc1cccc(OCCn2cc(C(C)=O)c3ccccc32)c1,i,i,i,i,i,nt,nt
C=C1C(O)[C@@H]2O[C@]3(CC[C@H](/C=C/C(C)[C@@H]4CC(C)=CC5(O[C@H](C[C@@](C)(O)CO)CCC5O)O4)O3)CC[C@H]2O[C@@H]1C(O)CC(C)[C@H]1OC2(CCCCO2)CCC1C (stereo partly specified),nt,nt,nt,nt,88,90,i
CCN1CCN(c2ccc(S(=O)(=O)N3CCCCC3)cc2NC(=O)/C=C/c2ccc([N+](=O)[O-])cc2)CC1,i,i,i,i,99,92,48
Cc1ncsc1C(=O)Nc1nc2c(s1)CCCC2,i,i,i,i,i,nt,nt
COc1cccc2cc(C(=O)NC3CC4CCC3C4)oc12 (stereo unspecified),i,i,i,i,i,nt,nt
C(=N\Nc1ccccc1)/c1ccc(N2CCOCC2)cc1,i,i,i,i,i,nt,nt
Nc1nc(SCC(=O)Nc2ccc(Cl)cc2)[nH]c(=O)c1-c1ccccc1,i,i,i,nt,i,nt,nt
CC12CCC(=O)C=C1CCC1C2C(O)CC2(C)C1CCC2(O)C(=O)CO (stereo unspecified),i,i,i,i,i,nt,nt
CCOC(=O)c1c(CSC(=N)N)n(C)c2cc(Br)c(OC(C)=O)cc12,i,i,i,i,i,nt,nt
COc1ccc(C(=O)NC(=S)Nc2ccccc2N2CCOCC2)cc1[N+](=O)[O-],i,i,i,i,i,nt,nt
COCCn1c(C)cc(C(=O)CSc2nc3ccccc3s2)c1C,i,i,?,i,66,70,146
SMILES,SKKanGAS inh,T cruzi inh,aSyn UTR inh,CSC inhib,Mdm2 MdmX PPI,Mdm2 MdmX conf,Full FLuc ctr
C/C(=N\NC(=O)c1c(Br)c(C)nn1C)c1ccc(NC(=O)C(C)Oc2ccc(Cl)cc2C)cc1 (stereo unspecified),i,i,i,i,62,i,nt
CC1CCc2sc3ncnc(N4CCN(C)CC4)c3c2C1 (stereo unspecified),i,i,i,nt,i,nt,nt
C[C@@H]1CN([C@@H](C)CO)C(=O)c2cccc(NC(=O)c3nc4ccccc4s3)c2O[C@@H]1CN(C)CC1CC1,nt,nt,nt,nt,i,nt,nt
O=C(CN1CCN(c2ccccc2O)CC1)Nc1ccnn1C1CCCC1,nt,nt,nt,nt,i,nt,nt
Cc1cccc2sc(NNC(=O)c3cc(-c4cccs4)nc4ccccc34)nc12,87.7,i,i,103.2,81.9,51.3,61.0
Cc1cc(C)n(-c2nnc(C)n2/N=C/c2ccco2)n1,i,i,i,i,i,nt,nt
C=CCN1C(=O)/C(=C2/Sc3ccc(OC)cc3N2C)SC1=Nc1cccc(O)c1,i,i,i,i,66.9,i,nt
Cc1ccc2nc(NC(=O)C3CCN(S(=O)(=O)c4cc([N+](=O)[O-])ccc4Cl)CC3)sc2c1,i,67,i,i,67,67,47
CCCCn1c(N)c(N(CC(C)C)C(=O)c2ccc(-c3ccc([N+](=O)[O-])cc3)o2)c(=O)[nH]c1=O,i,i,i,i,i,nt,nt
COc1cc(Nc2nc(-c3ccccc3)c3cc(C)ccc3n2)cc(OC)c1OC,i,i,i,?,56,i,nt
COCCn1nnnc1C(C(C)C)N(Cc1cccnc1)Cc1ccccc1Cl (stereo unspecified),i,i,i,i,64.7,i,nt
COc1ccccc1-c1nnc(SCC(=O)c2c(N)n(C3CC3)c(=O)[nH]c2=O)o1,nt,nt,nt,i,i,nt,nt
N#CC1=C(N)Oc2cc(N)ccc2C1c1ccc(F)cc1F (stereo unspecified),i,i,i,i,59,i,nt
COc1cccc(C(=O)Nc2ccc(C)cc2)c1,i,i,i,i,i,nt,nt
CCCOc1ccc(C(=O)C(CN2CCOCC2)c2ccccc2)cc1 (stereo unspecified),i,i,i,i,91,84,i
Fc1ccc(-n2cc(-c3ccccc3)c3c(N4CCOCC4)ncnc32)cc1,i,i,i,i,62.7,58.8,66.8
Cc1ccc(/C(N)=N/OC(=O)c2ccc3ccccc3c2)cc1,i,i,i,i,94,i,117
COc1ccc(/C=C2\SC(=S)N(CCC(=O)N3CCCCC3)C2=O)cc1,i,i,i,i,64,46,90
O=S(=O)(CC(CN1CCCCC1)N1CCCCC1)c1ccccc1 (stereo unspecified),i,i,i,i,72,66,i
CCOC(=O)c1ccc2ncc(C(=O)OCC)c(Nc3ccc(N4CCOCC4)cc3)c2c1,i,i,i,i,68,55,55
c1cc2c3c(cccc3c1)C(N1CCOCC1)=N2,i,i,i,i,i,nt,nt
O=C(CSc1nnc(-c2ccccc2F)o1)N1CCNC1=O,nt,nt,nt,nt,i,nt,nt
Oc1c(Cl)cc(Cl)cc1C=Nc1ccc(Br)cc1,i,i,i,nt,91.7,52.2,60.4
